# Rows were chosen to be rich in hits. Some 2.9% of all compounds tested hit in one or more screens of this group.
# MEKK3 PB1 HTS: MEKK3-MEK5 PB1 interaction, increase or decrease; Q99759; bead-based flow cytometry, Alexa488-MEK5 binding to MEKK3; actives lie on both sides; 0 = blocked by unlabeled MEK5, 100 = vehicle; binding response (% of control), % at 10 µM; 290,000 tested, 1.4% active; AID 1529;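 active = binding response more than 3 SD above or below the average of its plate-row segment, actives on both sides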;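 note: Alexa488 bead fluorescence after subtracting the streptavidin-only scavenger bead signal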
# Target sequence (Q99759 whole entry, looked up): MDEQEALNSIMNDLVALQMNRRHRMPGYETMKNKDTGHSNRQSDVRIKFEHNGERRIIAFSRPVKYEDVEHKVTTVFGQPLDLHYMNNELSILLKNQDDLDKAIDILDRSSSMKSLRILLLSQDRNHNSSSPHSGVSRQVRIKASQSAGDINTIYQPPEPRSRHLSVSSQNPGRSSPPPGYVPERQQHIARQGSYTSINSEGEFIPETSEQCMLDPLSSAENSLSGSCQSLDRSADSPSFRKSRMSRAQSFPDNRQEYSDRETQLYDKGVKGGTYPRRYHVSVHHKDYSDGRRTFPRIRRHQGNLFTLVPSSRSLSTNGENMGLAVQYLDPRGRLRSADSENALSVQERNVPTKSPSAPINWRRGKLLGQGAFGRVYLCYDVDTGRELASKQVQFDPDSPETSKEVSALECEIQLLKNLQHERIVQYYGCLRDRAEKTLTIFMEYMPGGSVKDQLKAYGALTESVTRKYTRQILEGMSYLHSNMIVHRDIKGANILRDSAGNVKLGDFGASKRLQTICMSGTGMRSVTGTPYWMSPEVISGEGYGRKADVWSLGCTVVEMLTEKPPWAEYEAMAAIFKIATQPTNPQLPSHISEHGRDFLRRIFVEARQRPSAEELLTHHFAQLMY
# Apaf1 inhib: blocks human Apaf-1 apoptosome activity; O14727; reconstituted apoptosome caspase-3 activity, DEVD-Rh110 fluorescence; inhibition, % at 20 µM; 330,000 tested, 0.71% active; active = inhibition of at least 40% at 20 µM;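 note: plate controls were DMSO wells for no effect and DEVD-CHO caspase inhibitor wells for full effect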
#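 Assay system – apoptosome proteins · Medium – Hepes buffer, pH 7.5 · Also added – cytochrome c with DEVD-Rh110 · Timing – 30 min compound preincubation, 50 min activation, room temperature · Detection – Rh110 fluorescence, excitation 480 nm, emission 540 nm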
# MEKK2mut PB1 HTS: signal of MEK5 binding to mutant human MEKK2 PB1 domain; 290,000 tested, 0.35% active; percent response, % at 10 µM; bead flow cytometry, Alexa488-MEK5 binding to MEKK2 mutant; in the data active = percent response above about 24%, passing the limit was not always enough
# UBC13 inh: human UBC13 polyubiquitination inhibition | P61088 | UBC13 polyubiquitin chain formation, TR-FRET | inhibition, % at 20 µM | 330,000 tested, 0.47% active | AID 485273; in the data active = inhibition above about 45%, passing the limit was not always enough
# MEKK2wt PB1 HTS: raises or lowers MEK5 binding to wildtype human MEKK2 PB1 domain. Q9Y2U5. bead flow cytometry, Alexa488-MEK5 binding to MEKK2 WT; actives lie on both sides. binding response (% of control), % at 10 µM. 290,000 tested, 1.1% active. AID 1531; in the data active = binding response below about 67% or above about 130%
# MEKK2wt confirm: raises or lowers MEK5 binding to wildtype human MEKK2, retest; shares compounds with MEKK3 PB1 HTS; bead flow cytometry, Alexa488-MEK5 binding to MEKK2 WT; actives lie on both sides; binding response (% of control), % at 10 µM; 5,900 tested, 2.4% active; AID 1892; in the data active = binding response below about 16% or above about 210%; inactive = in between
# MEKK2mut-MEK5: signal of MEK5 binding to mutant human MEKK2, retest. shares compounds with MEKK3 PB1 HTS. bead flow cytometry, Alexa488-MEK5 binding to MEKK2 mutant. percent response, % at 10 µM. 5,900 tested, 2% active. AID 1893; in the data active = percent response mostly above about 71%, no sharp cut-off; inactive = mostly below about 38%;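 note: higher means compound restores mutant binding toward wildtype level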
# MEKK3 confirm: MEKK3-MEK5 PB1 inhibition, single concentration confirmation | AID 1894 | binding response (% of control), % at 10 µM | 5,900 tested, 1.8% active | bead flow cytometry, Alexa488-MEK5 binding to MEKK3; stronger effect = lower value | shares compounds with MEKK3 PB1 HTS;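 active = binding response below 72% of control, or above a set upper limit, though filed actives all read lower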;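 note: 100% = DMSO only wells and 0% = binding blocked by excess unlabeled MEK5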
# * hit, by the source's call; · = no result given; [ ] = remark or other dose.
SMILES,MEKK3 PB1 HTS,Apaf1 inhib,MEKK2mut PB1 HTS,UBC13 inh,MEKK2wt PB1 HTS,MEKK2wt confirm,MEKK2mut-MEK5,MEKK3 confirm
O=c1[nH]c(C2CCN(S(=O)(=O)c3ccc(C(F)(F)F)cc3)CC2)nc2c1nnn2Cc1ccccc1,100,21,-1,0,97,·,·,·
CC(C)N(C)CCOC(=O)C1COc2ccccc2O1 (stereo not given),131*,-14,28,0,116,93,-13,92
CCOC(=O)c1cnc2c(ccc3ccccc32)c1NCCCN(C)C,111,10,9,23,151*,129,16,102
COc1ccccc1C1CCCN1Cc1nc(-c2ccc(C)s2)oc1C (stereo not given),61*[inhibitor],1,-14,2,63*[inhibitor],107,6,101
CCOC(=O)c1ccc(NC(=S)Nc2ccccc2N)cc1,103,1,4,-12,104,·,·,·
COc1ccc(C(CNC(=O)COc2ccc(Cl)c(C)c2)N2CCCCC2)cc1 (stereo not given),101,11,5,7,113,·,·,·
CCOC(=O)Nc1cc(Br)c2c(c1)OCCO2,0.0*[inhibitor],7,-20,1,-4.0*[inhibitor],103,1,104
CCN(C(=O)N1CCOCC1)c1ccccc1C,103,-16,8,-1,108,·,·,·
COc1ccc(C(CC(=O)c2ccc(O)cc2)S(=O)(=O)c2ccc(C)cc2)cc1 (stereo not given),26*[inhibitor],-64,-18,3,37*[inhibitor],98,-4,99
Cc1ccc(CNC(=O)COC(=O)CSc2ccc(Br)cc2C)cc1,130*,10,0,5,107,103,-1,105
O=C(NC1=NCCS1)C1CCN(S(=O)(=O)c2ccccc2C(F)(F)F)CC1,·,-14,·,0,·,·,·,·
O=C(Nc1ccccc1-c1ccccc1)C(=O)Nc1ccccc1-c1ccccc1,100,5,9,9,102,·,·,·
COC(=O)CCCCCCCCC(O)C[N+]1(C)CCOCC1 (stereo not given),22*[inhibitor],-22,-47,2,27*[inhibitor],92,-5,96
CCN1CCN(c2cc(-c3ccccc3)nc3cc(-c4cccc(F)c4)nn23)CC1,122*,16,49*,38,146*,182,39,108
COc1cc(Cl)c(C)cc1NC(=O)c1cc(S(=O)(=O)N(C)C)ccc1N1CCCC1,148*,18,1,2,104,102,-2,103
N/C(=N\N=C/c1ccc(F)cc1)N/N=C\c1ccc(F)cc1,110,28,31*,12,159*,162,38,108
COc1ccc(-c2coc3c(CN4CCCCC4)c(O)c(CN4CCCCC4)c(O)c3c2=O)cc1,107,42*,18,35,144*,150,31,105
C#CCOCCOCCOCCNc1nc(N2CCN(C(=O)[C@H]([C@@H](C)CC)n3cc(CCCN=C(N)N)nn3)CC2)nc(N2CCN(C(=O)[C@H](CCCCN)n3cc(CCC(=O)O)nn3)CC2)n1,105,13,-4,9,96,·,·,·
COc1ccc(CNC(=O)C2CCCN(S(=O)(=O)c3ccc4c(c3)C(C)(C)C(=O)N4C)C2)cc1 (stereo not given),2.0*[inhibitor],8,-22,-6,0.0*[inhibitor],101,5,97
Cc1ccccc1C(=O)NC=C1C(=O)OC(C)(C)OC1=O,98,-5,-1,3,101,·,·,·
NC(=O)CSc1nnc(-c2ccccc2Br)n1-c1cccc(C(F)(F)F)c1,139*,7,-1,12,101,104,-4,102
Cc1ccc(-c2nnc(SCC(=O)Nc3cccc(C(=O)N4CCOCC4)c3)n2C)cc1,91,1,-2,4,94,·,·,·
CCN(CC(=O)Nc1c(F)cccc1F)C(=O)c1ccc2c(c1)S(=O)(=O)N=C1CCCCCN12,·,10,·,-8,·,·,·,·
Cc1cccc(-c2nc(S(=O)(=O)c3ccc(F)cc3)c(NCCCN3CCOCC3)o2)c1,100,16,3,-5,111,·,·,·
Cc1cccc(NC(=O)CCCn2cc([N+](=O)[O-])cn2)n1,108,-2,-2,3,98,·,·,·
